Published values of several laboratories.
Protocols differ between the studies behind these lines.

SMILES | host | medium | route | dose | notes | Cmax
Cc1noc([C@H](Cc2c[nH]cn2)NC(=O)CN(CCCc2ccccc2)CC(=O)O)n1 | male C57BL/6 mouse | plasma | intraperitoneal | 30 mg/kg |  | 5800 ng/mL
Cc1nc(-c2cnc(NC(C)C)n(C)c2=O)ccc1Oc1ccnc(-c2cnn(C)c2)c1 | female mouse | plasma | oral | 30 mg/kg | single dose | 9350 ng/mL
CCc1cc(OC)c2nccc(N3CCc4c(cc(Cn5ccnc5)cc4-c4cn(C)nc4C(F)(F)F)C3=O)c2c1 | male CD-1 mouse | plasma | oral | 150 mg/kg |  | 35200 ng/mL
CC(C)(C)c1cc(NC(=O)Nc2ccc(Oc3ccnc4[nH]c(=O)cnc34)cc2F)n(-c2ccccc2)n1 | BALB/c mouse | plasma | intravenous | 2 mg/kg |  | 38.1 µM
C=CC(=O)N1CC2CC(n3nc(-c4ccc(C(=O)Nc5ccccn5)cc4)c4c(N)ncnc43)CC2C1 (stereo not shown) | SCID mouse | plasma | oral | 0.2 mg/kg |  | 10.5 ng/mL
COc1nc(-c2cc(C)c(N[C@@H](C)c3c(F)cc(F)cc3F)nn2)ccc1-n1cnc(C)c1 | male CD-1 mouse | plasma | oral | 5 mg/kg | single dose | 1010 ng/mL
OC[C@H]1O[C@@H](c2ccc(Cl)c(Cc3ccc(O[C@H]4CCOC4)cc3)c2)[C@H](O)[C@@H](O)[C@@H]1O | CD-1 mouse | plasma | intravenous | 5 mg/kg |  | 4920 ng/mL
COc1ccc2c3c1O[C@H]1C[C@@H](OC(=O)c4ccccc4)C=C[C@@]31CCN(C)C2 | mouse | brain | intravenous | 3 mg/kg |  | 4810 ng/g
CC(C)(O)c1cn(-c2ccc(-c3cccc(S(C)(=O)=O)c3)cc2)c(C(C)(C)c2ccccc2Cl)n1 | male C57BL/6 mouse | serum | oral | 10 mg/kg |  | 15 µM
COc1ccc(C(O)COc2ccc(-c3csc(-c4ccc(OCC(O)c5ccc(OC)c(OC)c5)cc4)n3)cc2)cc1OC (stereo not shown) | C57BL/6 mouse | plasma | oral | 75 mg/kg |  | 7680 ng/mL
NS(=O)(=O)c1ccc(-c2cc(Nc3ccc(OC(F)(F)F)cc3)ncn2)cc1 | male BALB/c mouse | plasma | oral | 20 mg/kg |  | 2000 ng/mL
Cc1nc2ccc(F)cc2n1-c1nc(N)c(F)c(Nc2ccc(C(F)(F)F)cc2)n1 | nude mouse | plasma | oral | 10 mg/kg |  | 1160 ng/mL
O=C(CCCCCC(=O)NN=Cc1ccc(-c2ccccc2)cc1)NO | C57BL/6 mouse | brain | intraperitoneal | 25 mg/kg | single dose | 0.06 µM
Cc1ccc2cncc(N3CCc4c(cc(Cn5ccnc5)cc4-c4cn(C)nc4C(F)(F)F)C3=O)c2c1 | male CD-1 mouse | plasma | oral | 50 mg/kg |  | 6580 ng/mL
Cc1c2c(n(-c3ccc(F)cc3Cl)c1-c1ccc(OS(=O)(=O)CCC(F)(F)F)cc1)CCN(N1CCCCC1)C2=O | mouse | plasma | oral | 6 µmol/kg | single dose | 0.04 µM
Cc1ncsc1-c1ccc(CNC(=O)[C@@H]2C[C@@H](O)CN2C(=O)[C@@H](NC(=O)CCCCCCCCCC(=O)N2CCN(CC[C@H](NC(=O)C3(N)CCN(c4ncnc5[nH]ccc45)CC3)c3ccc(Cl)cc3)CC2)C(C)(C)C)cc1 | mouse | plasma | intraperitoneal | 75 mg/kg | single dose | 10 µM
CNC(=O)[C@H](Cc1c[nH]cn1)NC(=O)CN(CCCc1ccccc1)CC(=O)O | male C57BL/6 mouse | plasma | intraperitoneal | 30 mg/kg |  | 11000 ng/mL

SMILES | host | medium | route | dose | notes | Cmax
COc1ccc([C@@]23Oc4cc(OC)cc(OC)c4[C@]2(O)[C@H](O)[C@H](C(=O)N(C)C)[C@H]3c2ccccc2)cc1 | mouse | plasma | intraperitoneal | 5 mg/kg |  | ~4 µM
C[C@H](NC(=O)C(C)(C)Oc1ccc(C(F)(F)F)cn1)[C@@H](Cc1ccc(Cl)cc1)c1cccc(C#N)c1 | mouse | plasma | oral | 6 µmol/kg | single dose | 0.7 µM
COc1nc(-c2cc(C)c(N[C@@H](C)c3cc(F)cc(F)c3)nn2)ccc1-n1cnc(C)c1 | male CD-1 mouse | plasma | oral | 5 mg/kg | single dose | 1180 ng/mL
CN1C(=O)c2ccccc2[S@+]([O-])c2ccc(C(=O)NCCc3cccs3)cc21 | male C57BL/6 mouse | plasma | intraperitoneal | 30 mg/kg | single dose | 8280 ng/mL
CCOc1ccc(Cc2cc([C@@H]3O[C@H](CO)[C@@H](O)[C@H](O)[C@H]3O)ccc2Cl)cc1 | male C57BL/6 mouse | plasma | oral | 1 mg/kg |  | 207 ng/mL
COc1ccc2nccc(N3CCc4c(cc(Cn5ccnc5)cc4-c4cn(C)nc4C(F)(F)F)C3=O)c2c1 | male CD-1 mouse | plasma | oral | 10 mg/kg |  | 1150 ng/mL
CNC(=O)c1cc(Oc2ccc(NC(=O)Nc3ccc(Cl)c(C(F)(F)F)c3)c(F)c2)ccn1 | male mouse | plasma | oral | 10 mg/kg | single dose | 3300 ng/mL
CC[C@H](C)[C@@H]1NC(=O)[C@@](C)(NC(=O)[C@H](CCCNC(=N)N)NC(=O)[C@H](CC(C)C)NC(=O)[C@@H](NC(=O)[C@H](CCC(N)=O)NC(=O)[C@H](CC(C)C)NC(C)=O)[C@@H](C)O)CCCC=CCCC[C@@](C)(C(=O)N[C@@H](CC(C)C)C(=O)N[C@@H](Cc2ccc3ccccc3c2)C(N)=O)NC(=O)[C@H](CCCNC(=N)N)NC(=O)[C@H](CCC(N)=O)NC1=O | male BALB/c mouse | plasma | intravenous | 15 mg/kg |  | 102 µM
CC(C)(C)c1ccc(O)c(CN(Cc2cc(C(C)(C)C)ccc2O)C2CCC(NC(N)=O)CC2)c1 (stereo not shown) | male C57BL/6 mouse | brain | intraperitoneal | 25 mg/kg | single dose | 1610 ng/g
COc1cc2c(Nc3ccc(Cl)c(Cl)c3F)ncnc2cc1OC[C@@H]1C[C@@H]2CN(C)C[C@@H]2C1 | FVB mouse | plasma | oral | 70 mg/kg | single dose | 3780 ng/mL
Cn1cnc2c(F)c(Nc3ccc(Br)cc3Cl)c(C(=O)NOCCO)cc21 | nude mouse | liver | oral | 10 mg/kg | single dose, tumour-bearing | 1440 ng/g
CN1CCC[C@H](CN2c3ccccc3Sc3ccccc32)C1.Cl | mouse | plasma | intraperitoneal | 32 mg/kg | single dose | 1560 ng/mL
CS(=O)(=O)CCNCc1ccc(-c2ccc3ncnc(Nc4ccc(OCc5cccc(F)c5)c(Cl)c4)c3c2)o1 | nude mouse | plasma | oral | 50 mg/kg | single dose | 6470 ng/mL
CCc1cc(C(=O)NC)c2nccc(N3CCc4c(cc(Cn5ccnc5)cc4-c4cn(C)nc4C(F)(F)F)C3=O)c2c1 | male CD-1 mouse | plasma | oral | 50 mg/kg |  | 25100 ng/mL
CC(C)N1Cc2cc(C(F)(F)F)ncc2C2=CN=C(NCc3c(F)ccc4c3CCO4)N3C=NC(C1=O)C23 (stereo not shown) | male CD-1 mouse | plasma | oral | 10 mg/kg |  | 5070 ng/mL
Cc1cc(Nc2ccc(S(F)(F)(F)(F)F)cc2)n2ccnc2n1 | male Swiss mouse | plasma | oral | 100 mg/kg | single dose | 29 µM
CNCCN(C)c1cc(C#N)cc(CCc2cc(C)cc(N)n2)c1 | male BALB/c mouse | brain | oral | 10 mg/kg |  | 39.3 ng/g
